# Reference: ChEMBL document CHEMBL1128750 (J Med Chem, 1995)
# Columns and labels:
# MCF7 = test: In vitro cytotoxicity against hormone-responsive MCF-7 cell line.; format: functional, cell-based; details: Homo sapiens
# Procedure, shortened: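 MCF-7 cells kept in DMEM with L-glutamine, gentamycin, fungisone, insulin and 5% FBS. For the assay, 5 × 10³ cells/well were plated in DMEM with 2% carbon-stripped FBS and held 24 h at 37 °C. Compounds were then added in fresh medium for 24 h. Viable cells were read by MTT, triplicate wells per concentration, and IC50 was taken from four concentrations.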
# [1] = (§1) Inhibition of calmodulin-dependent Phosphodiesterase
# Procedure, shortened: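 Calmodulin-dependent cAMP phosphodiesterase assayed with cyclic [8-3H]AMP as substrate. Tritiated AMP was converted to adenosine by snake venom 5'-nucleotidase, and nucleosides were separated from substrate on Dowex anion exchange resin with 3 mM acetic acid. Basal, calmodulin-independent activity was taken with 1 mM EGTA. Compounds were added in DMSO at several concentrations. IC50 is the mean of triplicates ± standard error.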
# [2] = as §1; remark: listed apart in the source
smiles,measurement,setting,value
C#Cc1ccc(/C(=C(\CC)c2ccccc2)c2ccc(OCCN3CCCC3)cc2)cc1,IC50,MCF7,14.7 µM
same,IC50,[1],3.3 µM
CCCCc1ccc(/C(=C(\CC)c2ccccc2)c2ccc(OCCN3CCCC3)cc2)cc1,IC50,[1],1.8 µM
CCCCc1ccc(/C(=C(\CC)c2ccccc2)c2ccc(OCCN(C)C)cc2)cc1,IC50,[1],3.7 µM
CC/C(=C(\c1ccc(I)cc1)c1ccc(OCCN(C)C)cc1)c1ccccc1,IC50,[1],2.3 µM
CC/C(=C(\c1ccc(I)cc1)c1ccc(OCCCN(C)C)cc1)c1ccccc1,IC50,[1],1.4 µM
C#Cc1ccc(/C(=C(\CC)c2ccccc2)c2ccc(OCCN(C)C)cc2)cc1,IC50,[1],4.6 µM
CC/C(=C(\c1ccc(I)cc1)c1ccc(OCCCN2CCCC2)cc1)c1ccccc1,IC50,MCF7,4.5 µM
same,IC50,[1],1.1 µM
CC/C(=C(\c1ccc(O)cc1)c1ccc(OCCN(C)C)cc1)c1ccccc1,IC50,MCF7,15.5 µM
same,IC50,[1],19 µM
CC/C(=C(\c1ccc(I)cc1)c1ccc(OCCCCN2CCCC2)cc1)c1ccccc1,IC50,MCF7,4 µM
same,IC50,[1],1 µM
CC/C(=C(\c1ccccc1)c1ccc(OCCN(C)C)cc1)c1ccccc1 [TAMOXIFEN],IC50,MCF7,14 µM
same,IC50,[2],6.8 µM
CC/C(=C(\c1ccc(I)cc1)c1ccc(OCCCCN(C)C)cc1)c1ccccc1,IC50,[1],1.3 µM
CC/C(=C(\c1ccc(I)cc1)c1ccc(OCCN2CCCC2)cc1)c1ccccc1 [IDOXIFENE],IC50,MCF7,7.3 µM
same,IC50,[1],1.5 µM
